Reference: ChEMBL document CHEMBL4229377, “Design, synthesis and bioevaluation of 1,2,3,9-tetrahydropyrrolo[2,1-b]quinazoline-1-carboxylic acid derivatives as potent neuroprotective agents” (Eur J Med Chem, 2018)
The source made the active and inactive calls. No cut-off for these calls is given here.

Key:
SH-SY5Y [1] = test: Neuroprotective activity against NMDA-induced cell damage in human SH-SY5Y cells assessed as cell viability at 10 uM preincubated for 6 hrs followed by NMDA addition and measured after 30 mins by MTT assay (reference value: 58.7 +/- 2.3%); assay type: functional; conditions: read-out: Activity
SH-SY5Y [2] = test: Neuroprotective activity against NMDA-induced cell damage in human SH-SY5Y cells assessed as cell viability at 0.1 uM preincubated for 6 hrs followed by NMDA addition and measured after 30 mins by MTT assay (reference value: 58.7 +/- 2.3%); assay type: functional; conditions: read-out: Activity
SH-SY5Y [3] = test: Neuroprotective activity against NMDA-induced cell damage in human SH-SY5Y cells assessed as cell viability at 100 uM preincubated for 6 hrs followed by NMDA addition and measured after 30 mins by MTT assay (reference value: 58.7 +/- 2.3%)
SH-SY5Y [4] = test: Neuroprotective activity against NMDA-induced cell damage in human SH-SY5Y cells assessed as cell viability at 1 uM preincubated for 6 hrs followed by NMDA addition and measured after 30 mins by MTT assay (reference value: 58.7 +/- 2.3%); assay type: functional; conditions: read-out: Activity
[5] = Metabolic stability in human liver microsomes assessed as parent compound remaining at 10 uM after 60 mins in absence of NADPH; assay type: ADME, microsome; conditions: read-out: Stability
Outline: (§1)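 Human liver microsomes were incubated for 60 min with an NADPH regenerating system to derive T1/2 and CL (µL/min/mg). A no-cofactor sample, with buffer replacing NADPH, was run alongside over 60 min to give % parent remaining.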

[6] = Clearance in human liver microsomes at 10 uM preincubated for 10 mins followed by NADPH addition and measured up to 60 mins; assay type: ADME, microsome; conditions: read-out: CLH; outline: as §1
[7] = Half life in human liver microsomes at 10 uM preincubated for 10 mins followed by NADPH addition and measured up to 60 mins; assay type: ADME, microsome; outline: as §1
[8] = target: Glutamate receptor ionotropic, NMDA 2B (Homo sapiens) (UniProt Q13224); test: Antagonist activity at NR2B NMDA receptor in human SH-SY5Y cells assessed as inhibition of NMDA-induced decrease in ERK1/2 phosphorylation at 0.1 to 10 uM preincubated for 6 hrs followed by NMDA addition and measured after 30 mins by Western blot analysis; assay type: cell-based
Glutamate receptor ionotropic, NMDA 2B (Homo sapiens), sequence (Q13224 27-1484 limits assumed): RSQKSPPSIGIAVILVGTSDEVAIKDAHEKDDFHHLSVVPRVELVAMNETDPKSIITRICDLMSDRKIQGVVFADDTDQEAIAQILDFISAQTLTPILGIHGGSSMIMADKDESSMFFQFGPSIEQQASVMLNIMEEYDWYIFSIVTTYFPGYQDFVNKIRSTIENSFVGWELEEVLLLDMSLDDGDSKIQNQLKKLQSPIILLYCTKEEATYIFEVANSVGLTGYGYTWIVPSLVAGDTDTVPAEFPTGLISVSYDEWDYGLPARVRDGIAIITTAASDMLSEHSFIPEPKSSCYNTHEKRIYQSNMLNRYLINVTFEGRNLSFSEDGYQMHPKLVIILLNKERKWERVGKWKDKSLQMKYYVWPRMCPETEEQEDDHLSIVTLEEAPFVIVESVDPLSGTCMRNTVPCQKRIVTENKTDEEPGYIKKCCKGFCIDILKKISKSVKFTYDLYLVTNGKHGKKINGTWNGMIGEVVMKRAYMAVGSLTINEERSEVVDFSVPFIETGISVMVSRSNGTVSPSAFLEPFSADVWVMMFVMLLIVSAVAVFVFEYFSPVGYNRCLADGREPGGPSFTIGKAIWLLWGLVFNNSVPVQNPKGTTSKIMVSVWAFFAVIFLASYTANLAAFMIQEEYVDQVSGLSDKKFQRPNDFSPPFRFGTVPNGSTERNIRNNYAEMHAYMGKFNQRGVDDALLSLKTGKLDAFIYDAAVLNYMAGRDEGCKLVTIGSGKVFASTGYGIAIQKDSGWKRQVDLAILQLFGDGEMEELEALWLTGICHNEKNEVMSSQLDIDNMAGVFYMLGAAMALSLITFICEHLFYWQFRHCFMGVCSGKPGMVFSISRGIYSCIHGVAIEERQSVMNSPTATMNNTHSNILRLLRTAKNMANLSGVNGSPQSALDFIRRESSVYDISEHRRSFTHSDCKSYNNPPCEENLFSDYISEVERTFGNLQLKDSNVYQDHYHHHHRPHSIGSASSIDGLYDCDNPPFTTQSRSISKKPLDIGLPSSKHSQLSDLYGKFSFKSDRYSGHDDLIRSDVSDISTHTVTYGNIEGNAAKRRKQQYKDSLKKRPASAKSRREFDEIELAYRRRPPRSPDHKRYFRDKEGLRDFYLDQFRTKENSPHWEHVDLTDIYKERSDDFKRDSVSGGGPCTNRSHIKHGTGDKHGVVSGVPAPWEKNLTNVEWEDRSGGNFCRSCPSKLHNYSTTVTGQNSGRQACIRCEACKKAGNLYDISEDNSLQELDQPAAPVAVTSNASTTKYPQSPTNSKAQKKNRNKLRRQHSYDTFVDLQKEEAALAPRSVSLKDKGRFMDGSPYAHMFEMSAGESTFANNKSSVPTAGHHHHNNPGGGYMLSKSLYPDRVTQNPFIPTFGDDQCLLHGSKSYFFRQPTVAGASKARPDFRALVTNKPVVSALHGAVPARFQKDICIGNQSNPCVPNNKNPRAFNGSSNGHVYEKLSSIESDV
Outline: (§2)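 SH-SY5Y lysates were analysed by Western blot for NR2B expression and for p-ERK1/2 relative to total ERK. Data are means ± S.E.M., n = 3, compared against control and NMDA-treated groups.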

SH-SY5Y [9] = test: Down regulation of NMDA-induced NR2B level in human SH-SY5Y cells at 0.1 to 10 uM preincubated for 6 hrs followed by NMDA addition and measured after 30 mins by Western blot analysis; assay type: functional, cell-based; outline: as §2
[10] = target: Glutamate receptor ionotropic, NMDA 2B (Homo sapiens) (UniProt Q13224); test: Antagonist activity at NR2B NMDA receptor in human SH-SY5Y cells assessed as inhibition of NMDA-induced intracellular Ca2+ influx at 10 uM incubated for 3 hrs prior to fluo-3AM dye addition for 30 mins followed by NMDA addition and measured every 5 secs by laser scanning confocal microscopic analysis; assay type: cell-based
Outline: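 SH-SY5Y cells were loaded with fluo-3 AM, and cytoplasmic Ca²⁺ was followed as green fluorescence by laser scanning confocal microscopy over time. NMDA was added at 2 mM final to cells with or without compound pretreatment; n = 9 cells per group.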

Compound	viability at 10 µM (SH-SY5Y [1])	viability at 0.1 µM (SH-SY5Y [2])	Activity (SH-SY5Y [3])	viability at 1 µM (SH-SY5Y [4])	remaining at 1 h, 10 µM [5]	microsomal CLint at 10 µM [6]	half-life at 10 µM [7]	inhibition [8]	Activity (SH-SY5Y [9])	inhibition [10]
O=C(NCc1ccc(F)cc1)[C@H]1CCC2=Nc3ccccc3CN21	72.9%	71.1%	63.9%	74.7%	–	–	–	–	–	–
O=C(NCc1ccc(F)cc1)[C@@H]1CCC2=Nc3ccc(Br)cc3CN21	70.4%	64.8%	60.1%	70.4%	–	–	–	–	–	–
O=C(NCc1ccccc1)[C@@H]1CCC2=Nc3ccccc3CN21	70.5%	68.4%	64.4%	71.6%	–	–	–	–	–	–
Cc1ccc(CNC(=O)[C@@H]2CCC3=Nc4ccccc4CN32)cc1	72.5%	66.2%	54.5%	73.4%	–	–	–	–	–	–
O=C(NCc1ccc(O)cc1)[C@H]1CCC2=Nc3ccccc3CN21	64.2%	65.2%	60.9%	68%	–	–	–	–	–	–
O=C(NCCc1ccc(O)cc1)[C@H]1CCC2=Nc3ccccc3CN21	70.5%	65.2%	68%	80.7%	–	–	–	–	–	–
O=C(Nc1ccc(O)cc1)[C@H]1CCC2=Nc3ccc(Br)cc3CN21	68.3%	61.7%	66%	71.3%	–	–	–	–	–	–
O=C(NCCc1c[nH]c2ccccc12)[C@@H]1CCC2=Nc3ccccc3CN21	80.9%	66.2%	78.2%	72%	–	–	–	–	–	–
O=C(OCc1ccccc1)[C@@H]1CCC2=Nc3ccccc3CN21	66.1%	61%	57.4%	65.5%	–	–	–	–	–	–
N=C(NCc1ccc(O)cc1)[C@@H]1CCC2=Nc3ccccc3CN21	70.2%	61.6%	64.3%	69.2%	–	–	–	–	–	–
O=C(Nc1ccc(O)cc1)[C@@H]1CCC2=Nc3ccc(Br)cc3CN21	68%	62.9%	68.4%	66.2%	–	–	–	–	–	–
O=C(NCCc1ccc(F)cc1)[C@@H]1CCC2=Nc3ccccc3CN21	68.1%	71.4%	33.5%	75.4%	–	–	–	–	–	–
O=C(NCCc1ccccc1)[C@@H]1CCC2=Nc3ccccc3CN21	80%	73.7%	57.5%	77.6%	–	–	–	–	–	–
O=C(NCCCc1ccccc1)[C@@H]1CCC2=Nc3ccccc3CN21	63.4%	67.2%	30.3%	71.2%	–	–	–	–	–	–
COc1ccc(CNC(=O)[C@@H]2CCC3=Nc4ccc(Br)cc4CN32)cc1	74.3%	60.4%	55.3%	68.8%	–	–	–	–	–	–
O=C(NCc1ccc(F)cc1)[C@@H]1CCC2=Nc3ccccc3CN21	78.9%	67.1%	63.2%	72.6%	–	–	–	–	–	–
COc1ccc(COC(=O)[C@@H]2CCC3=Nc4ccccc4CN32)cc1	65.3%	61.4%	63.6%	64.1%	3.2%	1180 µL/min/mg	1.2 min	–	–	–
O=C(NCCCc1ccccc1)[C@H]1CCC2=Nc3ccc(Br)cc3CN21	65.4%	58.1%	44.1%	72.1%	–	–	–	–	–	–
COc1ccc(CCNC(=O)[C@@H]2CCC3=Nc4ccccc4CN32)cc1	75.1%	73%	60%	81%	–	–	–	–	–	–

Compound	viability at 10 µM (SH-SY5Y [1])	viability at 0.1 µM (SH-SY5Y [2])	Activity (SH-SY5Y [3])	viability at 1 µM (SH-SY5Y [4])	remaining at 1 h, 10 µM [5]	microsomal CLint at 10 µM [6]	half-life at 10 µM [7]	inhibition [8]	Activity (SH-SY5Y [9])	inhibition [10]
O=C(N[C@H](CO)Cc1ccccc1)[C@@H]1CCC2=Nc3ccccc3CN21	79.6%	67.1%	72.4%	82.6%	–	–	–	–	–	–
COc1ccc(NC(=O)[C@@H]2CCC3=Nc4ccccc4CN32)cc1	66.4%	64.7%	48.4%	72.7%	–	–	–	–	–	–
O=C(NCc1ccc(O)cc1)[C@H]1CCC2=Nc3ccc(Br)cc3CN21	67.4%	75%	56.9%	78%	–	–	–	–	–	–
O=C(NCCc1ccc(O)cc1)[C@H]1CCC2=Nc3ccc(Br)cc3CN21	78.2%	67.8%	81.5%	74.5%	–	–	–	–	–	–
O=C(Nc1ccc(O)cc1)[C@@H]1CCC2=Nc3ccccc3CN21	70.1%	67.7%	70.9%	68.3%	–	–	–	–	–	–
O=C(NCCc1ccc(O)cc1)[C@@H]1CCC2=Nc3ccccc3CN21	81.4%	67.7%	67.8%	78.1%	–	–	–	–	–	–
N=C(NCc1ccccc1)[C@@H]1CCC2=Nc3ccccc3CN21	68.8%	61.6%	66.4%	68.6%	–	–	–	–	–	–
O=C(NCCCc1ccccc1)[C@H]1CCC2=Nc3ccccc3CN21	70.2%	62.2%	42%	71.6%	–	–	–	–	–	–
O=C(Nc1ccccc1)[C@@H]1CCC2=Nc3ccccc3CN21	60.4%	68.7%	54.6%	71.4%	–	–	–	–	–	–
C[C@@H]([C@@H](O)c1ccc(O)cc1)N1CCC(Cc2ccccc2)CC1 [(S)-IFENPRODIL]	79.5%	71%	65.1%	72.7%	87.3%	109 µL/min/mg	12.8 min	–	–	–
COc1ccc(CNC(=O)[C@@H]2CCC3=Nc4ccccc4CN32)cc1	74.1%	68.1%	64.4%	71.8%	–	–	–	–	–	–
O=C(NCCCc1ccccc1)[C@@H]1CCC2=Nc3ccc(Br)cc3CN21	66.1%	69.1%	42.2%	76.6%	–	–	–	–	–	–
O=C(Nc1ccc(O)cc1)[C@H]1CCC2=Nc3ccccc3CN21	69.6%	65.6%	73.3%	67.2%	–	–	–	–	–	–
COc1ccc(CNC(=N)[C@@H]2CCC3=Nc4ccccc4CN32)cc1	66.1%	64.8%	56.9%	65.8%	–	–	–	–	–	–
O=C(NCCc1ccc(O)cc1)[C@@H]1CCC2=Nc3ccc(Br)cc3CN21	84.4%	75.8%	78.6%	80%	99.3%	46.3 µL/min/mg	29.9 min	Active	Active	Active
O=C(NCc1ccc(O)cc1)[C@@H]1CCC2=Nc3ccccc3CN21	73.8%	67.6%	70.3%	72%	–	–	–	–	–	–
COc1ccc(CNC(=O)[C@H]2CCC3=Nc4ccccc4CN32)cc1	76.2%	66.6%	58.4%	70.7%	–	–	–	–	–	–
O=C(NCc1ccc(O)cc1)[C@@H]1CCC2=Nc3ccc(Br)cc3CN21	76%	69%	60%	73.5%	–	–	–	–	–	–
